The list is not random: actives were taken first. Their share in the collection is about 1.1%.
SR-BI uptake up – enhances SR-BI lipid uptake from DiI-HDL; CHO ldlA[mSR-BI] cells, DiI-HDL uptake fluorescence, 3 h; 100 = double the neutral-control signal; activation, % at 12.5 µM; 320,000 tested, 0.096% active;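 active = mean replicate activation of at least 60% and every replicate at or above 60%; inconclusive = mean or all-replicate condition met, but not both; inactive = mean below 60% and not all replicates reaching 60%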;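 also: 0% = median plate neutral-control signal and 100% = twice that signal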
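System: LDL receptor-deficient CHO ldlA cells overexpressing murine SR-BI | Timing: 3 h uptake period with compound, 37 °C | Medium: HEPES-buffered (25 mM, pH 7.4) F12 plus 0.5% BSA | Dosing: Single-point compound dose | Signal: Bottom-read fluorescence, 550/595 nm | Read-out: Retained DiI signal reflecting DiI-HDL uptake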
SR-BI HDL uptake – mouse SR-BI HDL lipid transfer inhibition. AID 488896. Q61009. inhibition, % at 12.5 µM. 320,000 tested, 0.96% active. ldlA[mSR-BI] CHO cells, DiI-HDL uptake fluorescence, 3 h;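 active = mean replicate inhibition of at least 70% and a set share of replicates each scoring 70 or more; inconclusive = meets just one of the two criteria; inactive = fails both criteria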;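 also: 0% = median of neutral control wells and 100% = median of positive control wells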
Target sequence (Q61009 whole entry, looked up): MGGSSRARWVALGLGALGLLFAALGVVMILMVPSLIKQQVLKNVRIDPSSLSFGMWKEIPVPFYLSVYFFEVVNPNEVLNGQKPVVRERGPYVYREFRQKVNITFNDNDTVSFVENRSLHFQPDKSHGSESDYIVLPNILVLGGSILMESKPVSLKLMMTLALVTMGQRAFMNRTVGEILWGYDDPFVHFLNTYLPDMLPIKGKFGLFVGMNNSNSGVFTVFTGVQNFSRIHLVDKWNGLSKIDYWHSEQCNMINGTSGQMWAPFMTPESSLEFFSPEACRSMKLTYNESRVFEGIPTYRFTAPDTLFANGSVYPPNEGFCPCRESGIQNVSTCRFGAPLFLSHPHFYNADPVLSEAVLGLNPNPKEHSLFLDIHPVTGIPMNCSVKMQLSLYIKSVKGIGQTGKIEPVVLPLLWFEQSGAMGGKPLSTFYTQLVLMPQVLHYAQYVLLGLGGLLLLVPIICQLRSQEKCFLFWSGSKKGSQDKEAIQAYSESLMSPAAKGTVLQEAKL
GSK3B inh – blocks human GSK3beta kinase activity; P49841; 300,000 tested, 0.038% active; activity score (negative = inhibition), % at 10 µM; GST-GSK3beta kinase, ADP-Glo luminescence, 60 min; stronger effect = lower value;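 active = more than half of replicate wells score below -50%, meaning over 50% inhibition versus plate controls; inconclusive = some replicates but at most half score below -50%; inactive = no replicate scores below -50%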;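 also: 0% = median DMSO wells and -100% = median GW8510 positive control wells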
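test system = GST-tagged human GSK3beta kinase, cell-free | reagent = 25 µM ATP with peptide substrate | dosing = one dose of 10 µM per compound | schedule = 60 min reaction, RT | detection = luminescent ADP-Glo measurement of ADP formed | control set = DMSO neutral wells and GW8510 at 20 µM as positive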
CDK5 p35 inh – blocks human CDK5/p35 kinase activity | 330,000 tested, 0.01% active | inhibition, % at 10 µM | Recombinant CDK5/p35, ADP-Glo luminescence, 60 min | Q00535+Q15078 | AID 488839;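 active = highest replicate inhibition of at least 50% and at least 75% of replicates reaching 50%; inconclusive = only one of the two criteria met; inactive = both criteria failed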;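 also: plate controls were DMSO neutral control for no effect and GW8510 at 10 µM for full effect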
GSK3A inh – human GSK-3 alpha kinase inhibition; P49840; ADP-Glo luminescence, 60 min; inhibition, % at 10 µM; 320,000 tested, 0.1% active;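 active = more than half of replicates show inhibition above 20%; inconclusive = some but at most half of replicates above 20% inhibition; inactive = no replicate shows inhibition above 20%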;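 also: GST-tagged GSK-3 alpha with peptide substrate and 25 µM ATP; 0% = DMSO neutral wells and 100% = GW8510 positive control wells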
DiI quencher – DiI fluorescence quenching in cell-free counter-screen; cell-free DiI-HDL fluorescence quenching, 30 min; 470 tested, 20% active; AC50, µM (highest dose often 35 µM), for inactives: top-dose activity change, negative = quenching; shares compounds with SR-BI HDL uptake;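 active = quenching, a falling signal, with AC50 below a set limit tied to the top valid dose, actives reach about 32 µM in these data; inconclusive = no clear call, values can overlap the other calls; inactive = rising signal, and the rest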
Active calls of the source: *; ? = inconclusive; nt = no result shown.

SMILES | SR-BI uptake up | SR-BI HDL uptake | GSK3B inh | CDK5 p35 inh | GSK3A inh | DiI quencher
CCN(CC)S(=O)(=O)c1ccc2c(c1)nc(-c1ccccn1)n2C | nt | nt | 0 | 0 | 1 | nt
Cc1cccc(NCC(=O)NNC(=S)Nc2ccccc2)c1 | -7 | 7 | 0 | 2 | -8 | nt
Cn1c(C(=O)N2CCC(C(=O)N3CCN(Cc4ccc5c(c4)OCO5)CC3)CC2)cc2sccc21 | -72 | 72* | 1 | -8 | -2 | -3%
CC[C@H](C)[C@H]1CNC(=O)C(=O)N1CC1CCN(CCCc2ccc(OC)c(OC)c2)CC1 | 6 | -6 | nt | 0 | nt | nt
CN1CCS/C1=C/C=C1\SC(=S)N(CC(=O)O)C1=O | 8 | -8 | 0 | 0 | 1 | nt
O=C(NC(=S)NC(CO)c1ccccc1)c1ccc(F)cc1 (configuration not stated) | -14 | 14 | 3 | 0 | 0 | nt
CCCCC(=O)Nc1cccc(NC(=O)CC)c1 | 43 | -43 | 2 | 1 | -2 | nt
CCOc1ccccc1/C=C/c1onc(C)c1S(=O)(=O)N1CCC(C(=O)NC(C)(C)C)CC1 | -84 | 84* | -5 | nt | -1 | 4%
N#Cc1ccc(C(=O)N2CCC3CC2c2cc(-c4ccc(F)cc4)ccc23)cc1 (configuration not stated) | -36 | 36 | nt | -1 | nt | -3%
COc1ccc(Nc2nc(-c3cccs3)cs2)c(OC)c1 | -54 | 54 | 1 | 0 | 8 | nt
CCOc1ccc(NC(=O)CN2CCN(CC(=O)Nc3ccc(Cl)c(C(F)(F)F)c3)CC2)cc1 | -37 | 37 | 0 | 1 | 3 | 1%
Cc1cc(C)c(S(=O)(=O)NCc2csc(C)n2)c(C)c1 | -5 | 5 | -1 | 0 | -1 | nt
O=C(N=C1SC2CS(=O)(=O)CC2N1c1ccc(OC(F)(F)F)cc1)C1CC1 (configuration not stated) | 23 | -23 | 0 | -4 | 0 | nt
Cc1cccc2c(C(=O)O)c3cccc(C)c3nc12 | 9 | -9 | 5 | -1 | -4 | nt
CC(C)(C)NC(=O)N1CCN(c2ncccc2C(F)(F)F)CC1 | -88 | 88* | 0 | -1 | -1 | -4%
COc1ccc(-c2nnn(CC(=O)N(CC(=O)NC3CCCC3)c3cccc(C)c3)n2)cc1OC | -83 | 83* | 0 | 1 | -1 | 0%
CCN(CC)c1ccc(C(=C2C=CC(=[N+](CC)CC)C=C2)c2ccccc2)cc1 | -54 | 54 | nt | 9 | nt | nt
COc1ccc(N2CC(C(=O)NCCC3=CCCCC3)CC2=O)c(OC)c1 (configuration not stated) | -78 | 78* | 1 | 1 | -2 | -3%
Cc1ccc(-c2nnc(N3CCC(C)CC3)c3ccccc23)cc1C | -92 | 92* | 0 | -2 | -2 | 3%
CC(C)C1N(C(N)=S)N=CC1(C)C (configuration not stated) | 16 | -16 | 0 | 2 | 0 | nt
Cc1cccc(Nc2ccccc2C(=O)OCC(=O)N(C)C2CCS(=O)(=O)C2)c1C (configuration not stated) | -73 | 73* | -1 | 0 | -4 | 2%
CN(Cc1ccccc1)Cc1c(O)ccc2ccccc12 | 23 | -23 | 0 | 1 | -4 | nt
O=C(N=Nc1c(O)[nH]c2ccc(F)cc12)C1COc2ccccc2O1 (configuration not stated) | nt | nt | 0 | -2 | 0 | nt
CN(Cc1cnn(C)c1)C(=O)C1CCC(=O)N(Cc2ccc(Cl)cc2)C1 (configuration not stated) | 18 | -18 | 2 | 0 | 4 | nt
COc1cc([N+](=O)[O-])cc(/C=N/NC(=O)c2cncc(Br)c2)c1O | nt | nt | 0 | -3 | -1 | nt
SMILES | SR-BI uptake up | SR-BI HDL uptake | GSK3B inh | CDK5 p35 inh | GSK3A inh | DiI quencher
COc1ccc(Nc2nc(-c3cccs3)nc3ccccc23)c(OC)c1 | -77 | 77* | 3 | 2 | -1 | nt
Cc1cc(SC(C)C(=O)Nc2ncc(Cl)cc2Cl)nc2ccccc12 (configuration not stated) | -72 | 72* | -7 | 0 | 1 | -1%
O=C(NC1CCCCC1)C(c1ccc2ncccc2c1)N(Cc1ccco1)C(=O)c1ccc2c(c1)OCCO2 (configuration not stated) | 14 | -14 | -4 | 2 | -5 | -2%
Cc1ccc2oc(-c3cccc(NC(=O)c4ccccn4)c3)nc2c1 | -8 | 8 | 2 | 0 | -1 | nt
O=C(Nc1ccccc1)c1ccc2c(c1)CCN2S(=O)(=O)c1ccccc1 | -76 | 76* | 2 | 1 | -3 | -1%
CCOc1ccccc1CNC(=O)C1CCN(C(=O)c2sccc2-n2cccc2)CC1 | -70 | 70 | -2 | -1 | -1 | -4%
CCN1C(=O)/C(=c2\o/c(=C3\C=Cc4ccccc4N3CC)c(=O)n2CC)SC1=S | -11 | 11 | 0 | 0 | nt | nt
O=C(NC1CC1)c1ccc(CN(c2ccccc2)S(=O)(=O)c2ccccc2)cc1 | -74 | ? | -3 | 2 | -1 | 4%
Fc1ccc(-c2cc(-c3cccs3)cc(-c3ccccc3)n2)cc1 | -83 | 83* | 0 | 0 | 0 | 0%
Cc1ccc2oc(-c3cccc(NC(=O)c4cc(-n5cnnc5)ccc4Cl)c3)nc2c1 | -76 | 76* | -4 | 0 | -5 | 15%
O=C1NC2(CCCCCC2)C(=O)N1Cc1cccc([N+](=O)[O-])c1 | -24 | 24 | 2 | 1 | 1 | nt
CC(=O)Nc1cc2c(cc1Br)-c1ccccc1C2 | -18 | 18 | nt | 0 | nt | nt
Cc1cc(S(=O)(=O)N2CCCc3ccccc32)ccc1-n1cnnn1 | nt | nt | 2 | 1 | 0 | nt
O=C(O)/C=C/C(=O)NCc1csc2ccccc12 | -5 | 5 | 2 | -5 | -4 | nt
Cc1sc(NC(=O)c2cccc([N+](=O)[O-])c2)c(C(N)=O)c1-c1ccc(C(C)(C)C)cc1 | -77 | 77* | 1 | 1 | -1 | -5%

Bioassay records deposited in PubChem BioAssay by Broad Institute.
